This passage reports activity change, negative = decrease results from PubChem BioAssay AID504324 (Broad Institute, 2011).

Each structure is given as a SMILES string. “And” between values parts separate entries of the source, which are not always exact repeats. Equal values may be shown once. The source made the active and inactive calls.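 Rule for the calls: active = compounds lowering the signal whose fitted half-maximal concentration is at most ten times their top tested dose; inconclusive = flat curve with a 30 to 70% drop, or poor fit; inactive = rising signal, flat curve, or potency beyond limit.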

The nature of this test: HRE-luciferase induction in zinc-containing medium – U2OS HRE-luc cells, dry powder, mechanism study for HIF pathway activator project, dose response (AID 504324). Conditions: U2OS HRE-luciferase reporter, zinc medium, luminescence; at 38 µM (top of the series). In short, it runs like this: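 Material: human osteosarcoma U2OS cells stably expressing 3×HRE-driven luciferase reporter / Schedule: 24 h plating, then 24 h compound treatment at 37 °C / Detection: Steady-Glo luciferase luminescence / Medium: phenol red-free DMEM, 10% FBS, plus 50 µM zinc sulfate / Compound: 8-point, 3-fold compound series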

Consider `c1ccc(CCNc2nc(-c3ccccn3)nnc2-c2ccccc2)cc1`, for which the activity change, negative = decrease is 4750% (inactive).
Regarding `c1ccc(-c2nnc(-c3ccccn3)nc2NCCc2ccccn2)cc1`, the activity change, negative = decrease was 4700% (inactive).
Take `COc1cccc(CNc2nc(-c3ccccn3)nnc2-c2ccccc2)c1`: the activity change, negative = decrease was 4540% (inactive).
On to `c1ccc(-c2nnc(-c3ccccn3)nc2NCC2CC2)cc1`, for which the activity change, negative = decrease is 5580% (inactive).
As to `CC(C)(C)c1ccc(CNc2nc(-c3ccccn3)nnc2-c2ccccc2)cc1`, the activity change, negative = decrease is 3790% (inactive).
For the compound `CN1CCN(c2nc(-c3ccccn3)nnc2-c2ccccc2)CC1`, the activity change, negative = decrease was 1500% (inactive).
Turning to `CN1CCN(C(=O)c2cc(-c3ccccc3)on2)CC1`, the activity change, negative = decrease is 13.1% (inactive).
Then `CN(C)c1nc(-c2ccccn2)nnc1-c1ccccc1`, with 3380% (inactive); and `c1ccc(-c2csc(Nc3nc(-c4ccccn4)nnc3-c3ccccc3)n2)cc1`, with 315% (inactive).
Consider `CC1CN(Cc2ccc(O)c3ncccc23)CC(C)O1` (configuration not stated), for which the activity change, negative = decrease was 4.72% (inactive).
With `Cc1cccc(NC(=O)c2cc(-c3ccccc3)on2)n1`, the activity change, negative = decrease was 39.8% (inactive).
Turning to `O=C(NCC1CCCCC1)c1cc(-c2ccccc2)on1`, the activity change, negative = decrease is 158% (inactive).
As to `O=C(c1cc(-c2ccccc2)on1)N1CCC(N2CCOCC2)CC1`, the activity change, negative = decrease is -1.04% (inactive).
Take `C=CCNc1nc(-c2ccccn2)nnc1-c1ccccc1`: the activity change, negative = decrease is 5230% (inactive).
Then `Cc1cccc(CNC(=O)c2cc(-c3ccccc3)on2)c1`, with -6.77% (inactive); and `O=C(Nc1cnc2ccccc2c1)c1cc(-c2ccccc2)on1`, with 17.3% (inactive); and `c1ccc(-c2nnc(-c3ccccn3)nc2NCC2CCCCC2)cc1`, with 8340% (inactive).
Take `O=C(NCCCn1ccnc1)c1cc(-c2ccccc2)on1`: the activity change, negative = decrease is 1800% (inactive).
In the case of `CCCCNC(=O)c1cc(-c2ccccc2)on1`, the activity change, negative = decrease is 1050% (inactive).
`O=C(NCCN1CCCCC1)c1cc(-c2ccccc2)on1`: the activity change, negative = decrease is 56.5% (inactive).
With `Cc1ccc(NC(=O)c2cc(-c3ccccc3)on2)cn1`, the activity change, negative = decrease was 21.6% (inactive).
For `c1ccc(-c2nnc(-c3ccccn3)nc2NCc2cccnc2)cc1`, the activity change, negative = decrease is 3620% (inactive).
In the case of `C[C@@H](Nc1nc(-c2ccccn2)nnc1-c1ccccc1)c1ccccc1`, the activity change, negative = decrease is 4300% (inactive).
Then `COc1ccc(CNc2nc(-c3ccccn3)nnc2-c2ccccc2)cc1`, with 5130% (inactive); and `c1ccc(-c2ccc(CNc3nc(-c4ccccn4)nnc3-c3ccccc3)cc2)cc1`, with 3920% (inactive).
As for `CN(C)CCNC(=O)c1cc(-c2ccccc2)on1`, the activity change, negative = decrease was 31.3% (inactive).
As to `Cn1c(NC(=O)c2cc(-c3ccccc3)on2)nc2ccccc21`, the activity change, negative = decrease was -2.21% (inactive).
As to `c1ccc(-c2nnc(-c3ccccn3)nc2N2CCC(C3CCCCC3)C2)cc1` (configuration not stated), the activity change, negative = decrease is 4900% (inactive).
Consider `O=C(c1cc(-c2ccccc2)on1)N1CCC(CO)CC1`, for which the activity change, negative = decrease was 14.3% (inactive).
As for `Cc1ccccc1CNC(=O)c1cc(-c2ccccc2)on1`, the activity change, negative = decrease is 25.4% (inactive).
As for `O=C(NCc1ccccc1)c1cc(-c2ccccc2)on1`, the activity change, negative = decrease was 64% (inactive).
On to `CC(C)(C)CCNC(=O)c1cc(-c2ccccc2)on1`, for which the activity change, negative = decrease is 651% (inactive).
In the case of `c1ccc(-c2nnc(-c3ccccn3)nc2N2CCC(N3CCOCC3)CC2)cc1`, the activity change, negative = decrease was 4120% (inactive).
Regarding `O=C(Nc1ncc(-c2ccccc2)o1)c1cc(-c2ccccc2)on1`, the activity change, negative = decrease is 18.1% (inactive).
In the case of `Oc1ccc(CN2CCc3ccccc3C2)c2cccnc12`, the activity change, negative = decrease was -77.2% (inactive) and 47.2% (inactive).
Turning to `O=C(NCCN1CCOCC1)c1cc(-c2ccccc2)on1`, the activity change, negative = decrease is 1440% (inactive).
Take `O=C(Nc1ncc2ccccc2n1)c1cc(-c2ccccc2)on1`: the activity change, negative = decrease was 152% (inactive).
Regarding `OCC1CCN(Cc2ccc(O)c3ncccc23)CC1`, the activity change, negative = decrease is 29.9% (inactive).
Turning to `Cc1ccc(Nc2nc(-c3ccccn3)nnc2-c2ccccc2)cn1`, the activity change, negative = decrease is 2240% (inactive).
For the compound `c1ccc(-c2nnc(-c3ccccn3)nc2N2CCN(c3ccncc3)CC2)cc1`, the activity change, negative = decrease is 4830% (inactive).
Then `COc1ccccc1N1CCN(Cc2ccc(O)c3ncccc23)CC1`, with 52.8% (inactive); and `OCCCNc1nc(-c2ccccn2)nnc1-c1ccccc1`, with 3730% (inactive); and `O=C(NCCCN1CCOCC1)c1cc(-c2ccccc2)on1`, with 1480% (inactive).
Take `OCC1CCN(c2nc(-c3ccccn3)nnc2-c2ccccc2)CC1`: the activity change, negative = decrease was 1330% (inactive).
Then `Oc1ccc(CN2CCC(Cc3ccccc3)CC2)c2cccnc12`, with 27.6% (inactive); and `Cn1c(-c2ccccc2)cnc1Nc1nc(-c2ccccn2)nnc1-c1ccccc1`, with 210% (inactive).
Take `Oc1ccc(CNC2Cc3ccccc3C2)c2cccnc12`: the activity change, negative = decrease was 314% (inactive).
With `Cc1ccc(CNc2nc(-c3ccccn3)nnc2-c2ccccc2)cc1`, the activity change, negative = decrease is 6080% (inactive).
As to `Clc1cccc(CNc2nc(-c3ccccn3)nnc2-c2ccccc2)c1`, the activity change, negative = decrease was 4600% (inactive).
`O=C(NCCCCO)c1cc(-c2ccccc2)on1`: the activity change, negative = decrease was 1710% (inactive).
For the compound `O=C(NC1Cc2ccccc2C1)c1cc(-c2ccccc2)on1`, the activity change, negative = decrease was 146% (inactive).
Turning to `CC(C)(C)OC(=O)N1CCN(Cc2ccc(O)c3ncccc23)CC1`, the activity change, negative = decrease was 28.3% (inactive).
`c1ccc(-c2nnc(-c3ccccn3)nc2N2CCC(c3ccccc3)C2)cc1` (configuration not stated): the activity change, negative = decrease was 5380% (inactive).
Then `c1ccc(-c2nnc(-c3ccccn3)nc2NCC2CCOCC2)cc1`, with 3680% (inactive).
Consider `O=C(Nc1nc(-c2ccccc2)cs1)c1cc(-c2ccccc2)on1`, for which the activity change, negative = decrease is -11.2% (inactive).
Then `c1ccc(CNc2nc(-c3ccccn3)nnc2-c2ccccc2)cc1`, with 5410% (inactive).
`CC(C)(C)CCNc1nc(-c2ccccn2)nnc1-c1ccccc1`: the activity change, negative = decrease was 7490% (inactive) and 6820% (inactive).
Then `Cc1ccc(CNc2nc(-c3ccccn3)nnc2-c2ccccc2)cc1C`, with 4550% (inactive); and `O=C(Nc1cn2ccccc2n1)c1cc(-c2ccccc2)on1`, with 41.5% (inactive); and `O=C(c1cc(-c2ccccc2)on1)N1CCC(N2CCCC2)CC1`, with 6.15% (inactive).
For the compound `O=C(Nc1nc2ccccc2s1)c1cc(-c2ccccc2)on1`, the activity change, negative = decrease was 12.6% (inactive).
On to `Cc1ccccc1CNc1nc(-c2ccccn2)nnc1-c1ccccc1`, for which the activity change, negative = decrease was 5380% (inactive).
Regarding `O=C(c1cc(-c2ccccc2)on1)N1CCN(c2ccncc2)CC1`, the activity change, negative = decrease is -13.1% (inactive).
For the compound `Oc1ccc(CN2CCC3CCCCC3C2)c2cccnc12` (configuration not stated), the activity change, negative = decrease was 916% (inactive).
Then `C[C@H](Nc1nc(-c2ccccn2)nnc1-c1ccccc1)C1CCCCC1`, with 5570% (inactive).
For the compound `c1ccc(-c2nnc(-c3ccccn3)nc2NCCCN2CCOCC2)cc1`, the activity change, negative = decrease is 5050% (inactive).
Turning to `CC(Nc1nc(-c2ccccn2)nnc1-c1ccccc1)c1ccccc1` (configuration not stated), the activity change, negative = decrease was 4380% (inactive).
As for `O=C(NC1CCc2ccccc2C1)c1cc(-c2ccccc2)on1` (configuration not stated), the activity change, negative = decrease was -9.29% (inactive).
Then `O=C(c1cc(-c2ccccc2)on1)N1CCc2cccnc21`, with 44% (inactive).
In the case of `O=C(Nc1ccc2ccccc2n1)c1cc(-c2ccccc2)on1`, the activity change, negative = decrease was 22.8% (inactive).
For the compound `O=C(NCCCO)c1cc(-c2ccccc2)on1`, the activity change, negative = decrease is 811% (inactive).
For the compound `c1ccc(-c2nnc(-c3ccccn3)nc2NCCN2CCOCC2)cc1`, the activity change, negative = decrease was 3780% (inactive).
In the case of `c1ccc(-c2cccc(CNc3nc(-c4ccccn4)nnc3-c3ccccc3)c2)cc1`, the activity change, negative = decrease is 4810% (inactive).
Then `Cc1ccc(CNC(=O)c2cc(-c3ccccc3)on2)cc1`, with 10.4% (inactive).
`Cn1c(-c2ccccc2)cnc1NC(=O)c1cc(-c2ccccc2)on1`: the activity change, negative = decrease is 19% (inactive).
On to `c1ccc(-c2nnc(Nc3nc(-c4ccccn4)nnc3-c3ccccc3)s2)cc1`, for which the activity change, negative = decrease is 161% (inactive).
Consider `O=C(NCC1CC1)c1cc(-c2ccccc2)on1`, for which the activity change, negative = decrease was 798% (inactive).
Then `O=C(Nc1nnc(-c2ccccc2)s1)c1cc(-c2ccccc2)on1`, with 6.48% (inactive); and `N#CC1(c2ccccc2)CCN(Cc2ccc(O)c3ncccc23)CC1`, with 208% (inactive); and `Cc1cccc(CNc2nc(-c3ccccn3)nnc2-c2ccccc2)c1`, with 6280% (inactive).
In the case of `c1ccc(-c2nnc(-c3ccccn3)nc2NCc2ccccn2)cc1`, the activity change, negative = decrease was 3330% (inactive).
Regarding `C[C@@H](Nc1nc(-c2ccccn2)nnc1-c1ccccc1)C1CCCCC1`, the activity change, negative = decrease is 4780% (inactive).
